Experimental findings from EPA's CvTdb concentration-time database are described below.

Data set [1] concerns Mouse. The data set can be described thus: concentration in plasma after dosing. Conditions: 0.25 h; dosed: 2-Hydroxy-4-methoxybenzophenone; 500 mg/kg; oral; Female; B6C3F1.
Data set [2] has as its system Rat. The data set can be described thus: concentration in plasma after dosing. Conditions: 0.25 h; dosed: 2-Hydroxy-4-methoxybenzophenone; 500 mg/kg; oral; Male; F344.
In data set [3] the test system is Rat. Kind of data set: concentration in plasma after dosing. The settings on record: 4 h; dosed: 2-Hydroxy-4-methoxybenzophenone; 500 mg/kg; oral; Male; F344.
For data set [4], the system named is Rat. The data set can be described thus: concentration in plasma after dosing. Conditions: dosed: 2-Hydroxy-4-methoxybenzophenone, 250 mg/kg, oral, Male, F344.
For data set [5], the system named is Rat. Kind of data set: concentration in plasma after dosing. The settings on record: dosed: 2-Hydroxy-4-methoxybenzophenone, 500 mg/kg, oral, Male, F344.
The subject of data set [6] is Mouse. The data set can be described thus: concentration in plasma after dosing. The settings on record: 0.25 h; dosed: 2-Hydroxy-4-methoxybenzophenone; 250 mg/kg; oral; Female; B6C3F1.
Data set [7] deals with Rat. Kind of data set: concentration in plasma after dosing. The settings on record: dosed: 2-Hydroxy-4-methoxybenzophenone, 500 mg/kg, oral, Female, F344.
Data set [8] relates to Rat. The data set can be described thus: concentration in plasma after dosing. Conditions: 10 min; dosed: 2-Hydroxy-4-methoxybenzophenone; 100 mg/kg; oral; Male; F344.
In data set [9] the test system is Rat. The data set can be described thus: concentration in plasma after dosing. The settings on record: 0.5 h; dosed: Primidone; 80 mg/kg; oral; Female; Harlan Sprague-Dawley.
Data set [10] has as its system Hamster. The data set can be described thus: concentration in plasma after dosing. The settings on record: dosed: 2,4-Dichlorophenoxyacetic acid, 8.0 mg/kg, iv, Male, Syrian Golden. A digest of the protocol: (§1)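 Concentration-versus-time or amount-versus-time points were compiled from published in vivo toxicokinetic studies and from two structured collections. The studies were found by PubMed searching, classifier screening and manual review. Points were mostly digitised from plot screenshots with WebPlotDigitizer, otherwise copied from tables, and kept in the reported units. Dose, route, subject details and medium were curated by hand from each paper, and sampling and analytical methods follow each source and were often unreported.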

In data set [11] the test system is Hamster. The data set can be described thus: concentration in plasma after dosing. The settings on record: dosed: 2,4-Dichlorophenoxyacetic acid, 8.0 mg/kg, iv, Male, Syrian Golden. In a few lines:
as §1
The source holds these as a separate data set.

Data set [12] deals with Rat. The data set can be described thus: concentration in plasma after dosing. Conditions: 12 h; dosed: alpha-Thujone; 50 mg/kg; oral; Male; Harlan Sprague Dawley.
Data set [13] deals with Rat. The data set can be described thus: concentration in plasma after dosing. The settings on record: 0.5 h; dosed: alpha-Thujone; 25 mg/kg; oral; Male; Harlan Sprague Dawley.
Data set [14] deals with Rat. Kind of data set: concentration in plasma after dosing. The settings on record: 0.5 h; dosed: alpha-Thujone; 50 mg/kg; oral; Female; Harlan Sprague Dawley.
For data set [15], the system named is Rat. Kind of data set: concentration in plasma after dosing. The settings on record: 10 min; dosed: alpha-Thujone; 25 mg/kg; oral; Male; Harlan Sprague Dawley.
Data set [16] deals with Rat. The data set can be described thus: concentration in brain after dosing. The settings on record: 3 h; dosed: Perfluorohexane-1-sulphonic acid – potassium salt; 16 mg/kg; oral; Female; Harlan Sprague Dawley.
For data set [17], the system named is Rat. Kind of data set: concentration in plasma after dosing. The settings on record: dosed: Perfluorohexane-1-sulphonic acid – potassium salt, 4 mg/kg, oral, Male, F344.
Data set [18] relates to Rat. The data set can be described thus: concentration in kidney after dosing. The settings on record: 96 h; dosed: Perfluorohexane-1-sulphonic acid – potassium salt; 16 mg/kg; oral; Female; Harlan Sprague Dawley.
The test system of data set [19] is Rat. Kind of data set: concentration in liver after dosing. Conditions: 192 h; dosed: Perfluorohexane-1-sulphonic acid – potassium salt; 16 mg/kg; oral; Female; F344.
In data set [20] the test system is Rat. The data set can be described thus: concentration in liver after dosing. Conditions: 96 h; dosed: Perfluorohexane-1-sulphonic acid – potassium salt; 16 mg/kg; oral; Female; Harlan Sprague Dawley.
The test system of data set [21] is Rat. The data set can be described thus: concentration in kidney after dosing. Conditions: 192 h; dosed: Perfluorohexane-1-sulphonic acid – potassium salt; 16 mg/kg; oral; Female; F344.
The test system of data set [22] is Rat. The data set can be described thus: concentration in plasma after dosing. The settings on record: 50 min; dosed: Pyridine; 10 mg/kg; iv; Male; F344.
Data set [23] concerns Rat. The data set can be described thus: concentration in plasma after dosing. The settings on record: dosed: Methyleugenol, 37 mg/kg, iv, Female, F344.

For the molecule `O=C(c1ccccc1)c1ccc(O)cc1O` [2,4-Dihydroxybenzophenone], the concentration in plasma in [1] was found to be 5480 ng/mL; in data set [2] it was 103 ng/mL; in [3], 124 ng/mL; in [4] (10 min) it was 40.9 ng/mL; in data set [4] (3 h), 71.8 ng/mL; in [5] (0.5 h) it was 236 ng/mL. Also, the concentration in plasma is 151 ng/mL in [5] (12 h); 437 ng/mL in data set [6]; 675 ng/mL in data set [7] (0.5 h); 221 ng/mL in [7] (12 h); 91 ng/mL in data set [8].

The molecule `CCC1(c2ccccc2)C(=O)NCNC1=O` [Primidone] registered a concentration in plasma in data set [9] of 22900 ng/mL.

For the molecule `O=C(O)COc1ccc(Cl)cc1Cl` [2,4-Dichlorophenoxyacetic acid], the concentration in plasma was determined as 113000 ng/mL in data set [10] (2.5 min); 36900 ng/mL in [10] (0.25 h); 26600 ng/mL in [10] (20 min); 6320 ng/mL in data set [10] (0.5 h); 939 ng/mL in data set [10] (1 h); 351 ng/mL in [10] (2.5 h). The values for the concentration in plasma in data set [11] (0.25 h) and in data set [11] (0.5 h) were 13500 ng/mL and 7690 ng/mL, respectively.

In the case of `CC(C)[C@]12CC(=O)[C@H](C)[C@H]1C2` [alpha-Thujone], the concentration in plasma in data set [12] was 20 ng/mL; in data set [13] it was 176 ng/mL; in data set [14], 5000 ng/mL; in data set [15], 464 ng/mL.

For `O=S(=O)([O-])C(F)(F)C(F)(F)C(F)(F)C(F)(F)C(F)(F)C(F)(F)F.[K+]` [Perfluorohexane-1-sulphonic acid – potassium salt], in [16], the concentration in brain was 1340 ng/g. Also, the concentration in plasma in data set [17] (0.25 h) was found to be 5490 ng/mL; in data set [17] (12 h) it was 31800 ng/mL; in data set [17] (528 h) it was 8940 ng/mL. Besides, the concentration in kidney in data set [18] worked out at 6720 ng/g; in data set [21], 16700 ng/g. Further, the results for the concentration in liver in data set [19] and in [20] were 40300 ng/g and 10200 ng/g, respectively.

`c1ccncc1` [Pyridine] had a concentration in plasma in data set [22] of 2310 ng/mL.

In the case of `C=CCc1ccc(OC)c(OC)c1` [Methyleugenol], the concentration in plasma amounted to 9200 ng/mL in [23] (0.25 h) and 738 ng/mL in data set [23] (1.5 h).
